Results reported in ChEMBL document CHEMBL5058577, “EUbOPEN Chemogenomics Library 2 (Multiplex)” (2022).

Tested on: HEK-293T
Test: Multiplex assay against HEK293T
Assay type: toxicity, cell-based
Settings: human
Summary of the method: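 Hoechst33342, BioTracker Green Microtubule Cytoskeleton Dye, MitoTracker Red and Annexin V Alexa Fluor 680 were added to live cells at seeding, and imaging on a CQ1 microscope at 37°C and 5% CO2 followed compound addition. Gating by CellPathfinder machine learning separated cells into Hoechst high-intensity objects or normal cells, then normal cells into healthy, pyknosed or fragmented nuclei, then pyknosed cells into mitotic or apoptotic. Per cents of healthy-nucleus cells are reported for the tubulin, mitochondrial-mass and membrane-permeability phenotypes.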

[1] = 12 h, 1 µM, compound concentration 1 uM, replicate 1
[2] = 12 h, 1 µM, compound concentration 1 uM, replicate 2
[3] = 12 h, 10 µM, compound concentration 10 uM, replicate 1
[4] = 12 h, 10 µM, compound concentration 10 uM, replicate 2
[5] = 24 h, 1 µM, compound concentration 1 uM, replicate 1
[6] = 24 h, 1 µM, compound concentration 1 uM, replicate 2
[7] = 24 h, 10 µM, compound concentration 10 uM, replicate 1
[8] = 24 h, 10 µM, compound concentration 10 uM, replicate 2
[9] = 48 h, 1 µM, compound concentration 1 uM, replicate 1
[10] = 48 h, 1 µM, compound concentration 1 uM, replicate 2
[11] = 48 h, 10 µM, compound concentration 10 uM, replicate 1
[12] = 48 h, 10 µM, compound concentration 10 uM, replicate 2

O=C(NCC(=O)N1CC[C@H](N[C@H]2CC[C@@](O)(c3ccc(-c4ncccn4)cn3)CC2)C1)c1cccc(C(F)(F)F)c1 [PF-4136309]
Population Apoptotic (%) [1]: 44%
Population Fragmented Nuclei (%) [1]: 6%
Population Healthy Nuclei (%) [1]: 80%
Population Hoechst High Intensity Objects (%) [1]: 4%
Population Membrane Permeable-Phenotype (%) [1]: 0%
Population Mitochondria Different-Phenotype (%) [1]: 41%
Population Mitotic Cells (%) [1]: 56%
Population Normal (%) [1]: 95%
Population Pyknosed Nuclei (%) [1]: 13%
Population Tubulin-Different-Phenotype (%) [1]: 32%
Total Cell Count [1]: 393
Population Apoptotic (%) [2]: 34%
Population Fragmented Nuclei (%) [2]: 5%
Population Hoechst High Intensity Objects (%) [2]: 6%
Population Mitochondria Different-Phenotype (%) [2]: 56%
Population Mitotic Cells (%) [2]: 66%
Population Normal (%) [2]: 93%
Population Tubulin-Different-Phenotype (%) [2]: 15%
Total Cell Count [2]: 389
Population Apoptotic (%) [3]: 39%
Population Fragmented Nuclei (%) [3]: 7%
Population Healthy Nuclei (%) [3]: 76%
Population Hoechst High Intensity Objects (%) [3]: 7%
Population Membrane Permeable-Phenotype (%) [3]: 0%
Population Mitochondria Different-Phenotype (%) [3]: 53%
Population Mitotic Cells (%) [3]: 60%
Population Normal (%) [3]: 92%
Population Pyknosed Nuclei (%) [3]: 15%
Population Tubulin-Different-Phenotype (%) [3]: 55%
Total Cell Count [3]: 358
Population Apoptotic (%) [4]: 48%
Population Fragmented Nuclei (%) [4]: 3%
Population Healthy Nuclei (%) [4]: 81%
Population Hoechst High Intensity Objects (%) [4]: 6%
Population Mitochondria Different-Phenotype (%) [4]: 75%
Population Mitotic Cells (%) [4]: 51%
Population Normal (%) [4]: 93%
Population Pyknosed Nuclei (%) [4]: 14%
Population Tubulin-Different-Phenotype (%) [4]: 45%
Total Cell Count [4]: 295
Population Apoptotic (%) [5]: 25%
Population Fragmented Nuclei (%) [5]: 10%
Population Healthy Nuclei (%) [5]: 80%
Population Hoechst High Intensity Objects (%) [5]: 2%
Population Membrane Permeable-Phenotype (%) [5]: 0%
Population Mitochondria Different-Phenotype (%) [5]: 26%
Population Mitotic Cells (%) [5]: 74%
Population Normal (%) [5]: 97%
Population Pyknosed Nuclei (%) [5]: 9%
Population Tubulin-Different-Phenotype (%) [5]: 15%
Total Cell Count [5]: 561
Population Apoptotic (%) [6]: 39%
Population Fragmented Nuclei (%) [6]: 8%
Population Hoechst High Intensity Objects (%) [6]: 5%
Population Mitochondria Different-Phenotype (%) [6]: 31%
Population Mitotic Cells (%) [6]: 60%
Population Normal (%) [6]: 94%
Population Pyknosed Nuclei (%) [6]: 11%
Population Tubulin-Different-Phenotype (%) [6]: 13%
Total Cell Count [6]: 485
Population Apoptotic (%) [7]: 35%
Population Fragmented Nuclei (%) [7]: 10%
Population Healthy Nuclei (%) [7]: 73%
Population Hoechst High Intensity Objects (%) [7]: 7%
Population Membrane Permeable-Phenotype (%) [7]: 1%
Population Mitochondria Different-Phenotype (%) [7]: 39%
Population Mitotic Cells (%) [7]: 64%
Population Normal (%) [7]: 92%
Population Pyknosed Nuclei (%) [7]: 16%
Population Tubulin-Different-Phenotype (%) [7]: 36%
Total Cell Count [7]: 450
Population Apoptotic (%) [8]: 57%
Population Fragmented Nuclei (%) [8]: 8%
Population Healthy Nuclei (%) [8]: 80%
Population Hoechst High Intensity Objects (%) [8]: 5%
Population Membrane Permeable-Phenotype (%) [8]: 0%
Population Mitochondria Different-Phenotype (%) [8]: 54%
Population Mitotic Cells (%) [8]: 42%
Population Normal (%) [8]: 94%
Population Pyknosed Nuclei (%) [8]: 11%
Population Tubulin-Different-Phenotype (%) [8]: 27%
Total Cell Count [8]: 384
Population Apoptotic (%) [9]: 18%
Population Fragmented Nuclei (%) [9]: 16%
Population Healthy Nuclei (%) [9]: 78%
Population Hoechst High Intensity Objects (%) [9]: 0%
Population Membrane Permeable-Phenotype (%) [9]: 1%
Population Mitochondria Different-Phenotype (%) [9]: 14%
Population Mitotic Cells (%) [9]: 81%
Population Normal (%) [9]: 99%
Population Pyknosed Nuclei (%) [9]: 4%
Population Tubulin-Different-Phenotype (%) [9]: 9%
Total Cell Count [9]: 1007
Population Apoptotic (%) [10]: 27%
Population Healthy Nuclei (%) [10]: 77%
Population Hoechst High Intensity Objects (%) [10]: 2%
Population Membrane Permeable-Phenotype (%) [10]: 0%
Population Mitochondria Different-Phenotype (%) [10]: 16%
Population Mitotic Cells (%) [10]: 72%
Population Normal (%) [10]: 97%
Population Pyknosed Nuclei (%) [10]: 5%
Population Tubulin-Different-Phenotype (%) [10]: 11%
Total Cell Count [10]: 907
Population Apoptotic (%) [11]: 31%
Population Fragmented Nuclei (%) [11]: 13%
Population Healthy Nuclei (%) [11]: 75%
Population Hoechst High Intensity Objects (%) [11]: 5%
Population Membrane Permeable-Phenotype (%) [11]: 0%
Population Mitochondria Different-Phenotype (%) [11]: 34%
Population Mitotic Cells (%) [11]: 68%
Population Normal (%) [11]: 94%
Population Pyknosed Nuclei (%) [11]: 11%
Population Tubulin-Different-Phenotype (%) [11]: 23%
Total Cell Count [11]: 636
Population Apoptotic (%) [12]: 43%
Population Fragmented Nuclei (%) [12]: 11%
Population Healthy Nuclei (%) [12]: 79%
Population Hoechst High Intensity Objects (%) [12]: 4%
Population Mitochondria Different-Phenotype (%) [12]: 46%
Population Mitotic Cells (%) [12]: 56%
Population Normal (%) [12]: 95%
Population Pyknosed Nuclei (%) [12]: 8%
Population Tubulin-Different-Phenotype (%) [12]: 30%
Total Cell Count [12]: 468
